# Measurements pooled from the literature.
# Compare with care: the assays were run in different laboratories.
# Target: Discoidin domain-containing receptor 2 (DDR2, Homo sapiens, UniProt Q16832)
# Residues used in one study (Q16832 22-855): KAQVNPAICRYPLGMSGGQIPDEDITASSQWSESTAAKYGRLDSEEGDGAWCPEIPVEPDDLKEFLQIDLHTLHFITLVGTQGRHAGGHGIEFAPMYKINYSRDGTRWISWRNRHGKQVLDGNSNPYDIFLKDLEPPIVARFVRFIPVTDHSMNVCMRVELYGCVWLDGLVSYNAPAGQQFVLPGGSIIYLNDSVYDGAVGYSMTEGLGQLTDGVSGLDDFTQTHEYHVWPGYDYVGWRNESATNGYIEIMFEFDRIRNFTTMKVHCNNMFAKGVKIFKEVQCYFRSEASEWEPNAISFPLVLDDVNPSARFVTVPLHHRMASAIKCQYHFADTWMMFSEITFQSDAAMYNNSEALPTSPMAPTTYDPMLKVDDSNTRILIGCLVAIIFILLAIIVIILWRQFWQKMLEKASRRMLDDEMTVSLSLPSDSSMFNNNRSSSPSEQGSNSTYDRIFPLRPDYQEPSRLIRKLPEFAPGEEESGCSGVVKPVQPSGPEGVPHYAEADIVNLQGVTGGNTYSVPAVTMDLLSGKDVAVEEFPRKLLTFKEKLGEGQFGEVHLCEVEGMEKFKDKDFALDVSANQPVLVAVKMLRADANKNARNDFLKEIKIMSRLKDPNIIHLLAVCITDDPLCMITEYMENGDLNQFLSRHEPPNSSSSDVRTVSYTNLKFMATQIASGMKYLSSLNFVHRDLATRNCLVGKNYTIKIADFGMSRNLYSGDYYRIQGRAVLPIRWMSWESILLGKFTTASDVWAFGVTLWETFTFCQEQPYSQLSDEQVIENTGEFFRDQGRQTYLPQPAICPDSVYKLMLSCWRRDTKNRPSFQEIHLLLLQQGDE
SMILES,effect on,technique,tested at,remaining binding
O=C(NCCCN1CCOCC1)c1ccc(Nc2nccc(-c3cc4ccccc4s3)n2)cc1,binding,competition with immobilised ligand,1 µM,43%
O=C(N[C@H]1CCCCC/C=C\C2C[C@@]2(C(=O)O)NC(=O)[C@@H]2C[C@@H](Oc3ccncc3)CN2C1=O)OC1CCCC1 (some centres unmarked),cell-free assay,competition with immobilised ligand,1 µM,100%
O=C(c1ccc(Nc2ncc(Cl)c(-c3cc4ccccc4s3)n2)cc1)N1CCC(N2CCCC2)CC1,binding,competition with immobilised ligand,1 µM,23%
CCN1CCN(Cc2ccc(C(=O)Nc3ccc(C)c(Oc4ccc5c(c4)CC(=O)N5)c3)cc2C(F)(F)F)CC1,binding,competition with immobilised ligand,1 µM,14%
Nc1cnc(N2CCc3cc(S(=O)(=O)Nc4c(F)cc(Cl)cc4F)cc(N4CCCC4=O)c32)nc1,cell-free assay,competition with immobilised ligand,1 µM,100%
CN(C)c1nccc(-c2cnc3ncccn23)n1,binding,,1 µM,84%
CC(C)CC(=O)N1CCc2nc(-c3ccc(Br)cc3)nc(N(C)Cc3ccccc3)c2C1,cell-free assay,competition with immobilised ligand,0.1 µM,97%
CC1CCCN1c1nccc(-c2cnn3ncccc23)n1 (centres unmarked),binding,,1 µM,100%
CN(C)CC#Cc1ccc(OCCCc2sc(N3CCc4cccc(C(=O)Nc5nc6ccccc6s5)c4C3)nc2C(=O)O)c(F)c1,cell-free assay,competition with immobilised ligand,1 µM,83%
COc1ccnn2ncc(-c3ccnc(N(C)C)n3)c12,binding,,1 µM,67%
O=C(Nc1cccnn1)N1CCC(=Cc2cccc(Oc3ccc(C(F)(F)F)cn3)c2)CC1,cell-free assay,competition with immobilised ligand,1 µM,100%
CNC(=O)[C@@H]1CC[C@@H](n2c(-c3ccc4cnccc4c3)nc3ccc(C(=O)NCc4cccc(C(N)=O)c4)cc32)C1,binding,competition with immobilised ligand,1 µM,93%
O=C(NCC1CCOCC1)c1n[nH]cc1NC(=O)c1c(F)cccc1F,binding,competition with immobilised ligand,1 µM,100%
Cc1cnn2ncc(-c3ccnc(N(C)C)n3)c2c1,binding,,1 µM,69%
C=CC(=O)N1CCC(C(=O)NCC(=O)N2CCN(c3nc(-c4cnc(N)nc4C(F)F)nc(N4CCOCC4)n3)CC2)CC1,binding,competition with immobilised ligand,1 µM,83%
O=C(c1ccc(Nc2nccc(-c3cc4ccccc4s3)n2)cc1)N1CCC(N2CCCC2)CC1,binding,competition with immobilised ligand,1 µM,20%
C[C@@H]1CCN(c2nccc(-c3cnn4ncccc34)n2)C1,binding,,1 µM,66%
Nc1ncc2c(n1)-c1c([nH]c3ccc(C#CC4CC4)cc13)CCCC2,binding,competition with immobilised ligand,1 µM,80%
CC(C)(O)c1cncc(-c2nc3ccc(F)cc3n2C2CC2)c1,cell-free assay,competition with immobilised ligand,1 µM,100%
c1cnn2ncc(-c3ccnc(N4CCC45COC5)n3)c2c1,binding,,1 µM,83%
